Here are results for three compounds from ChEMBL document CHEMBL4138104, “Indole carboxylic acid esters of melampomagnolide B are potent anticancer agents against both hematological and solid tumor cells” (Eur J Med Chem, 2017).

In general, GI50 refers to the concentration that inhibits growth by half. A low value points to more potent growth inhibition. As usually defined, the EC50 is the concentration at which the effect is half-maximal. Higher therefore signals lower potency in that assay.

The subject of assay [1] is TK-10. Put plainly: Growth inhibition of human TK10 cells incubated for 48 hrs by sulforhodamine B assay. As to conditions: TK-10, 48 h. In kind it is functional. In a few lines: (§1)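 NCI-60 screen run at NCI. Cells grown in RPMI medium with 5% FBS and 2 mM L-glutamine, plated at 5,000–40,000 cells/well, and preincubated 24 h at 37 °C. Time-zero plates were TCA-fixed. Compounds came from DMSO stocks and were tested at five concentrations from 10^-4 to 10^-8 M for 48 h. Cells were then TCA-fixed, stained with 0.4% SRB, and OD read at 515 nm. GI50 is the concentration giving a 50% reduction in net protein increase versus control.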

The species entered for assay [2] is Rattus norvegicus. Description: Inhibition of colony formation of rat 9LSF cells at 5 to 20 uM after 48 hrs by colony formation assay. The assay is classed as functional. The essentials: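 9L-SF cells were seeded in 60 mm dishes to reach 50% confluence (6.65×10^4 cells/cm²) after 24 h. They were treated 48 h with drug serially diluted from DMSO stock (max 0.05% DMSO), then rinsed, trypsinized, counted and seeded in triplicate flasks for colonies. Lethally irradiated (25 Gy) feeders kept density at 2,000 cells/cm². Survival was normalized to control plating efficiency, with three experiments.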

Assay [3] deals with CAKI-1. Put plainly: Growth inhibition of human Caki1 cells incubated for 48 hrs by sulforhodamine B assay. The assay is classed as functional. The conditions noted are these: CAKI-1, 48 h. The essentials:
(§2)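 NCI-60 screen. Compounds were dosed at five concentrations spanning 10^-4 to 10^-8 M for 48 h at 37 °C. Cells were TCA-fixed, stained with 0.4% SRB and read at 515 nm against time-zero and vehicle controls. GI50 is the concentration giving a 50% reduction in net protein increase.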

The test system of assay [4] is SR. Put plainly: Growth inhibition of human SR cells incubated for 48 hrs by sulforhodamine B assay. The assay is classed as functional. The essentials: as §1
Assay [5] can be described thus: Induction of apoptosis in AML02 cells isolated from acute myelogenous leukemia patient after 24 hrs by annexin V/7-AAD/propidium iodide staining-based flow cytometric method. As to conditions: Homo sapiens. In kind it is functional, cell-based. In a few lines: (§3)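 Primary AML specimens from consenting patients were Ficoll-separated and some were cryopreserved. Cells were held 1 h in serum-free IMDM with 20% BIT 9500, LDL and beta-mercaptoethanol before drug. Drugs were diluted from DMSO stock into PBS, final DMSO ≤0.5%. Dosing was 0.5–10 μM for 24 h. Annexin V/7-AAD flow cytometry scored double-negative (non-apoptotic) cells, normalized to vehicle, in triplicate, and EC50 came from dose-response curves.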
A general note: A flow cytometer gives signals particle by particle.

Assay [6] deals with T47D. Description: Growth inhibition of human T47D cells incubated for 48 hrs by sulforhodamine B assay. In kind it is functional. The essentials: as §1
(The SRB assay estimates cell density from bound dye.)

The species entered for assay [7] is Rattus norvegicus. Description: Induction of necrosis in rat 9LSF cells at 20 uM after 48 hrs by microscopic analysis. In kind it is functional, cell-based. The essentials:
(§4)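 Rat 9L-SF gliosarcoma cells were grown in DMEM/F12 with 10% iron-supplemented calf serum at 37 °C under 5% CO2. Treatment was applied to 50% confluent monolayers. Cell detachment and necrosis were scored visually by microscopy.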

Assay [8] relates to 786-0. Description: Growth inhibition of human 786-0 cells incubated for 48 hrs by sulforhodamine B assay. As to conditions: 786-0, 48 h. The assay is classed as functional. In a few lines:
as §2

Assay [9] is described as follows: Potency index, ratio of melampomagnolide-B EC50 to compound EC50 for human M9-ENL1 cells. The assay is classed as functional. The essentials:
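M9-ENL1 AML cells, derived by MLL-ENL transduction of human blood cells, were plated at 10^6 cells/mL in alpha-MEM with 5% human plasma, 20% FBS, SCF, IL-3, IL-7 and FLT3 ligand. Exposure was 24 h. Non-apoptotic (Annexin V/7-AAD double-negative) fraction was normalized to vehicle, in triplicate, to give EC50. PTL and MMB were run as reference controls.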

Assay [10] relates to MDA-MB-435. Description: Growth inhibition of human MDA-MB-435 cells incubated for 48 hrs by sulforhodamine B assay. In kind it is functional. As to conditions: MDA-MB-435, 48 h. The essentials:
as §2

Assay [11] concerns BT-549. Put plainly: Growth inhibition of human BT549 cells incubated for 48 hrs by sulforhodamine B assay. The assay is classed as functional. The conditions noted are these: BT-549, 48 h. In a few lines:
as §2

Assay [12] relates to SK-MEL-2. Put plainly: Growth inhibition of human SK-MEL-2 cells incubated for 48 hrs by sulforhodamine B assay. The assay is classed as functional. As to conditions: SK-MEL-2, 48 h. In a few lines:
as §2

For assay [13], the system named is DU-145. Description: Growth inhibition of human DU145 cells incubated for 48 hrs by sulforhodamine B assay. In kind it is functional. As to conditions: DU-145, 48 h. In a few lines: as §2
The test system of assay [14] is SK-MEL-5. Description: Growth inhibition of human SK-MEL-5 cells incubated for 48 hrs by sulforhodamine B assay. In kind it is functional. As to conditions: SK-MEL-5, 48 h. In a few lines:
as §2

Assay [15] relates to MDA-MB-468. Put plainly: Growth inhibition of human MDA-MB-468 cells incubated for 48 hrs by sulforhodamine B assay. The conditions noted are these: MDA-MB-468, 48 h. The assay is classed as functional. The essentials:
as §2

The species entered for assay [16] is Rattus norvegicus. Description: Induction of cell detachment in rat 9LSF cells at 20 uM after 48 hrs by microscopic analysis. In kind it is functional, cell-based. In a few lines: as §4
Assay [17] is described as follows: Induction of apoptosis in AML01 cells isolated from acute myelogenous leukemia patient after 24 hrs by annexin V/7-AAD/propidium iodide staining-based flow cytometric method. The conditions noted are these: Homo sapiens, AML01, 24 h. In kind it is functional, cell-based. The essentials:
as §3

For assay [18], the system named is UACC-62. Description: Growth inhibition of human UACC62 cells incubated for 48 hrs by sulforhodamine B assay. The assay is classed as functional. As to conditions: UACC-62, 48 h. The essentials: as §1
For assay [19], the system named is M14. Put plainly: Growth inhibition of human M14 cells incubated for 48 hrs by sulforhodamine B assay. The assay is classed as functional. The conditions noted are these: M14, 48 h. In a few lines:
as §2

Assay [20] in a line: Induction of apoptosis in AML03 cells isolated from acute myelogenous leukemia patient after 24 hrs by annexin V/7-AAD/propidium iodide staining-based flow cytometric method. In kind it is functional, cell-based. As to conditions: Homo sapiens. In a few lines:
as §3

For assay [21], the system named is SNB-75. Put plainly: Growth inhibition of human SNB75 cells incubated for 48 hrs by sulforhodamine B assay. In kind it is functional. As to conditions: SNB-75, 48 h. In a few lines:
as §1

Assay [22] is described as follows: Induction of apoptosis in AML04 cells isolated from acute myelogenous leukemia patient after 24 hrs by annexin V/7-AAD/propidium iodide staining-based flow cytometric method. In kind it is functional, cell-based. The conditions noted are these: Homo sapiens. The essentials: as §3
Assay [23] concerns PC-3. Put plainly: Growth inhibition of human PC3 cells incubated for 48 hrs by sulforhodamine B assay. The assay is classed as functional. The conditions noted are these: PC-3, 48 h. In a few lines:
as §2

Assay [24] concerns MDA-MB-231. Description: Growth inhibition of human MDA-MB-231/ATCC cells incubated for 48 hrs by sulforhodamine B assay. The conditions noted are these: MDA-MB-231, 48 h. In kind it is functional. The essentials: as §2
Assay [25] concerns ACHN. Put plainly: Growth inhibition of human ACHN cells incubated for 48 hrs by sulforhodamine B assay. In kind it is functional. The essentials: as §2
Assay [26] concerns EKVX. Description: Growth inhibition of human EKVX cells incubated for 48 hrs by sulforhodamine B assay. In kind it is functional. The essentials: as §2
In assay [27] the test system is OVCAR-4. Description: Growth inhibition of human OVCAR4 cells incubated for 48 hrs by sulforhodamine B assay. The assay is classed as functional. The conditions noted are these: OVCAR-4, 48 h. The essentials: as §2
Assay [28] relates to OVCAR-3. Description: Growth inhibition of human OVCAR3 cells incubated for 48 hrs by sulforhodamine B assay. The assay is classed as functional. The conditions noted are these: OVCAR-3, 48 h. In a few lines: as §2
In assay [29] the test system is HOP-62. Description: Growth inhibition of human HOP62 cells incubated for 48 hrs by sulforhodamine B assay. As to conditions: HOP-62, 48 h. In kind it is functional. The essentials: as §2
Assay [30] relates to IGROV-1. Put plainly: Growth inhibition of human IGROV1 cells incubated for 48 hrs by sulforhodamine B assay. In kind it is functional. As to conditions: IGROV-1, 48 h. The essentials:
as §2

Assay [31] deals with COLO 205. Put plainly: Growth inhibition of human COLO205 cells incubated for 48 hrs by sulforhodamine B assay. As to conditions: COLO 205, 48 h. The assay is classed as functional. In a few lines:
as §2

In assay [32] the test system is Hs-578T. Put plainly: Growth inhibition of human Hs 578T cells incubated for 48 hrs by sulforhodamine B assay. In kind it is functional. In a few lines:
as §2

Active and inactive are the calls of the source. The calls are words filed in the database; no cut-off is given here.

With `C=C1C(=O)O[C@@H]2[C@H]3O[C@]3(C)CC/C=C(/COC(=O)c3cc4ccccc4[nH]3)CC[C@@H]12`, the GI50 in [1] is 1390 nM; in assay [3], 1080 nM; in assay [4] it was 1080 nM; in assay [6], under 10 nM; in [8], 370 nM; in assay [10], 760 nM. The GI50 is under 10 nM in assay [11]; 1920 nM in assay [12]; 1210 nM in assay [13]; 1260 nM in assay [14]; 300 nM in [15]; 1470 nM in assay [18]. For the same compound, the 50% growth inhibitory concentration (GI50) in assay [19] was found to be 810 nM; in assay [21] it was 1010 nM; in assay [23], 1420 nM; in assay [24], 1140 nM; in [25], 340 nM. In [2], the inhibition entry is “Active”. In addition, the EC50 in assay [5] was 2700 nM; in assay [17], 3500 nM; in assay [20] it was 2900 nM; in assay [22], 2200 nM. The result in [7] and in [16] was Active. In addition, the “Ratio IC50” value in [9] was 2 - 20.
In the case of `C=C1C(=O)O[C@@H]2C3O[C@]3(C)CC/C=C(\C)CC[C@@H]12` (some centres undefined), the GI50 in assay [26] stood at 17300 nM; in [3], 9350 nM; in assay [27] it was 21500 nM; in assay [28], 17400 nM; in assay [29] it was 49000 nM; in [18], 16800 nM. Further, the GI50 in assay [30] came to 21100 nM; in assay [21] it was 48400 nM. The EC50 came out at 6300 nM in assay [5], 5200 nM in assay [17], 1900 nM in [20] and 13000 nM in assay [22].
As for `C=C1C(=O)O[C@@H]2[C@H]3O[C@]3(C)CC/C=C(/COC(=O)c3cc4cc(OC)ccc4[nH]3)CC[C@@H]12`, the GI50 came to 1280 nM in assay [1]; 1500 nM in assay [26]; 1710 nM in [3]; 1630 nM in assay [27]; 1300 nM in assay [6]; 1270 nM in assay [8]. The GI50 in [10] came to 620 nM; in assay [28], 930 nM; in [31], 1180 nM; in [11], 1060 nM; in assay [12], 1600 nM; in assay [13], 1030 nM. For the same compound, the GI50 in assay [14] came out at 1740 nM; in assay [15] it was 1130 nM; in assay [32] it was 3090 nM; in assay [29] it was 1640 nM; in assay [18], 1380 nM; in assay [19], 1270 nM. Besides, the GI50 in assay [30] was 1480 nM; in assay [23] it was 1830 nM; in assay [24], 1580 nM; in [25], 810 nM. Further, the EC50 came out at 3300 nM in assay [5], 3000 nM in assay [17], 2200 nM in assay [20] and 3300 nM in assay [22]. For the same compound, the “Ratio IC50” value in assay [9] is on record as 2 - 20.
